# ChEMBL document CHEMBL1122702, “Radiohalogen-labeled imaging agents. 3. Compounds for measurement of brain blood flow by emission tomography” (J Med Chem, 1984)
# Columns and labels:
# Type in all cases: ADME, organism-based
# Rattus norvegicus [1] = species on record: Rattus norvegicus; assay: The distribution of the 131 I-labeled compound at 30 min was evaluated in rat brain as Percent of injected dose per gram in the organ; conditions: in vivo, 0.5 h
# In short: (§1)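 Male Sprague-Dawley rats (200–300 g, free access to food and water), lightly ether-anesthetized and restrained, received a 0.2 mL saline tail-vein bolus of 10–20 μCi 131I-labeled compound. They were decapitated at the stated time, and organs were excised, weighed and gamma-counted. Percent injected dose was determined against a calibrated external standard made by serial dilution of the injectate. n = 1–4 rats.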
# Rattus norvegicus [2] = species on record: Rattus norvegicus; assay: The distribution of the 131 I-labeled compound at 30 min was evaluated in rat heart as Percent of injected dose in the total organ; conditions: in vivo, 0.5 h; in short: as §1
# Rattus norvegicus [3] = species on record: Rattus norvegicus; assay: The distribution of the 131 I-labeled compound at 30 min was evaluated in rat heart as Percent of injected dose per gram in the organ; conditions: in vivo, 0.5 h; in short: as §1
# Rattus norvegicus [4] = species on record: Rattus norvegicus; assay: The distribution of the 131 I-labeled compound at 30 min was evaluated in rat kidney as Percent of injected dose in the total organ; conditions: in vivo, 0.5 h; in short: as §1
# Rattus norvegicus [5] = species on record: Rattus norvegicus; assay: The distribution of the 131 I-labeled compound at 30 min was evaluated in rat kidney as Percent of injected dose per gram in the organ; conditions: in vivo, 0.5 h; in short: as §1
# Rattus norvegicus [6] = species on record: Rattus norvegicus; assay: The distribution of the 131 I-labeled compound at 30 min was evaluated in rat liver as Percent of injected dose in the total organ; conditions: in vivo, 0.5 h; in short: as §1
# Rattus norvegicus [7] = species on record: Rattus norvegicus; assay: The distribution of the 131 I-labeled compound at 30 min was evaluated in rat liver as Percent of injected dose per gram in the organ; conditions: in vivo, 0.5 h; in short: as §1
# Rattus norvegicus [8] = species on record: Rattus norvegicus; assay: The distribution of the 131 I-labeled compound at 30 min was evaluated in rat lung as Percent of injected dose per gram in the organ; conditions: in vivo, 0.5 h; in short: as §1
# Rattus norvegicus [9] = species on record: Rattus norvegicus; assay: The distribution of the 131 I-labeled compound at 5 min was evaluated in rat brain as Percent of injected dose in the total organ; conditions: in vivo; in short: as §1
# Rattus norvegicus [10] = species on record: Rattus norvegicus; assay: The distribution of the 131 I-labeled compound at 5 min was evaluated in rat brain as Percent of injected dose per gram in the organ; conditions: in vivo; in short: as §1
# Rattus norvegicus [11] = species on record: Rattus norvegicus; assay: The distribution of the 131 I-labeled compound at 5 min was evaluated in rat heart as Percent of injected dose in the total organ; conditions: in vivo; in short: as §1
# Rattus norvegicus [12] = species on record: Rattus norvegicus; assay: The distribution of the 131 I-labeled compound at 5 min was evaluated in rat heart as Percent of injected dose per gram in the organ; conditions: in vivo; in short: as §1
# Rattus norvegicus [13] = species on record: Rattus norvegicus; assay: The distribution of the 131 I-labeled compound at 5 min was evaluated in rat kidney as Percent of injected dose in the total organ; conditions: in vivo; in short: as §1
# Rattus norvegicus [14] = species on record: Rattus norvegicus; assay: The distribution of the 131 I-labeled compound at 5 min was evaluated in rat kidney as Percent of injected dose per gram in the organ; conditions: in vivo; in short: as §1
# Rattus norvegicus [15] = species on record: Rattus norvegicus; assay: The distribution of the 131 I-labeled compound at 5 min was evaluated in rat liver as Percent of injected dose in the total organ; conditions: in vivo; in short: as §1
# Rattus norvegicus [16] = species on record: Rattus norvegicus; assay: The distribution of the 131 I-labeled compound at 5 min was evaluated in rat liver as Percent of injected dose per gram in the organ; conditions: in vivo; in short: as §1
# Rattus norvegicus [17] = species on record: Rattus norvegicus; assay: The distribution of the 131 I-labeled compound at 5 min was evaluated in rat lung as Percent of injected dose per gram in the organ; conditions: in vivo; in short: as §1
# Rattus norvegicus [18] = species on record: Rattus norvegicus; assay: The distribution of the 131 I-labeled compound at 30 min was evaluated in rat blood as Percent of injected dose per gram in the organ; conditions: in vivo, 0.5 h; in short: as §1
# Rattus norvegicus [19] = species on record: Rattus norvegicus; assay: Ratio of distribution of the [131I]-labeled compound at 30 min in rat brain over uptake in blood; conditions: 0.5 h
# In short: (§2)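 Male Sprague-Dawley rats (200–300 g, fed ad libitum), ether-anesthetized, got a tail-vein bolus of 0.2 mL saline containing 10–20 μCi 131I compound and were decapitated at the stated time. Organs were weighed and gamma-counted against a serially diluted external standard. Organ/blood ratio was calculated from % dose per gram of organ. Animal numbers per time point were 1–4.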
# Rattus norvegicus [20] = species on record: Rattus norvegicus; assay: Ratio of distribution of the [131I]-labeled compound at 30 min in rat heart over uptake in blood; conditions: other tissue, 0.5 h; in short: as §2
# Rattus norvegicus [21] = species on record: Rattus norvegicus; assay: Ratio of distribution of the [131I]-labeled compound at 30 min in rat kidney over uptake in blood; conditions: other tissue, 0.5 h; in short: as §2
# Rattus norvegicus [22] = species on record: Rattus norvegicus; assay: Ratio of distribution of the [131I]-labeled compound at 30 min in rat liver over uptake in blood; conditions: other tissue, 0.5 h; in short: as §2
# Rattus norvegicus [23] = species on record: Rattus norvegicus; assay: Ratio of distribution of the [131I]-labeled compound at 30 min in rat lung over uptake in blood; conditions: other tissue, 0.5 h; in short: as §2
# Rattus norvegicus [24] = species on record: Rattus norvegicus; assay: Ratio of distribution of the [131I]-labeled compound at 5 min in rat brain over uptake in blood; in short: as §2
# Rattus norvegicus [25] = species on record: Rattus norvegicus; assay: Ratio of distribution of the [131I]-labeled compound at 5 min in rat heart over uptake in blood; conditions: other tissue; in short: as §2
# Rattus norvegicus [26] = species on record: Rattus norvegicus; assay: Ratio of distribution of the [131I]-labeled compound at 5 min in rat kidney over uptake in blood; conditions: other tissue; in short: as §2
# Rattus norvegicus [27] = species on record: Rattus norvegicus; assay: Ratio of distribution of the [131I]-labeled compound at 5 min in rat liver over uptake in blood; conditions: other tissue; in short: as §2
# Rattus norvegicus [28] = species on record: Rattus norvegicus; assay: Ratio of distribution of the [131I]-labeled compound at 5 min in rat lung over uptake in blood; conditions: other tissue; in short: as §2
# Rattus norvegicus [29] = species on record: Rattus norvegicus; assay: The distribution of the 131 I-labeled compound at 5 min was evaluated in rat blood as Percent of injected dose per gram in the organ; conditions: in vivo; in short: as §1
# Rattus norvegicus [30] = species on record: Rattus norvegicus; assay: The distribution of the 131 I-labeled compound at 30 min was evaluated in rat brain as Percent of injected dose in the total organ; conditions: in vivo, 0.5 h; in short: as §1
Structure (SMILES),Dose (Rattus norvegicus [1]) [%],Dose (Rattus norvegicus [2]) [%],Dose (Rattus norvegicus [3]) [%],Dose (Rattus norvegicus [4]) [%],Dose (Rattus norvegicus [5]) [%],Dose (Rattus norvegicus [6]) [%],Dose (Rattus norvegicus [7]) [%],Dose (Rattus norvegicus [8]) [%],Dose (Rattus norvegicus [9]) [%],Dose (Rattus norvegicus [10]) [%],Dose (Rattus norvegicus [11]) [%],Dose (Rattus norvegicus [12]) [%],Dose (Rattus norvegicus [13]) [%],Dose (Rattus norvegicus [14]) [%],Dose (Rattus norvegicus [15]) [%],Dose (Rattus norvegicus [16]) [%],Dose (Rattus norvegicus [17]) [%],Dose (Rattus norvegicus [18]) [%],Ratio (Rattus norvegicus [19]),Ratio (Rattus norvegicus [20]),other results
COc1cc(CC(C)NCC#N)c(OC)cc1I (stereo not given),0.31,0.3,0.39,2.2,1.2,9.5,1.2,1.9,0.61,0.3,0.69,0.52,4.8,1.5,8.4,0.53,2.6,0.13,2.4,3,Ratio (Rattus norvegicus [21]): 9.2; Ratio (Rattus norvegicus [22]): 9.2; Ratio (Rattus norvegicus [23]): 15; Ratio (Rattus norvegicus [24]): 3; Ratio (Rattus norvegicus [25]): 4.7; Ratio (Rattus norvegicus [26]): 15; Ratio (Rattus norvegicus [27]): 4.8; Ratio (Rattus norvegicus [28]): 24; Dose (Rattus norvegicus [29]): 0.11%; Dose (Rattus norvegicus [30]): 0.61%
COc1cc(CC(C)N(C)C)c(OC)cc1I (stereo not given),0.55,0.28,0.26,2.4,0.9,12,0.89,1.7,3.4,1.8,1.1,0.8,6.8,2.4,16,1.1,3.1,0.11,5,2.4,Ratio (Rattus norvegicus [21]): 8.4; Ratio (Rattus norvegicus [22]): 8.1; Ratio (Rattus norvegicus [23]): 15; Ratio (Rattus norvegicus [24]): 9; Ratio (Rattus norvegicus [25]): 4; Ratio (Rattus norvegicus [26]): 5.5; Ratio (Rattus norvegicus [27]): 5.5; Ratio (Rattus norvegicus [28]): 16; Dose (Rattus norvegicus [29]): 0.2%; Dose (Rattus norvegicus [30]): 1.1%
COc1cc(CC(C)N(C)C(C)C)c(OC)cc1I (stereo not given),0.05,0.24,0.19,1.1,0.38,4.6,0.32,0.38,0.23,0.12,0.39,0.34,1.5,0.53,10,0.76,0.53,0.53,0.09,0.36,Ratio (Rattus norvegicus [21]): 0.72; Ratio (Rattus norvegicus [22]): 0.6; Ratio (Rattus norvegicus [23]): 0.72; Ratio (Rattus norvegicus [24]): 0.24; Ratio (Rattus norvegicus [25]): 0.68; Ratio (Rattus norvegicus [26]): 1.1; Ratio (Rattus norvegicus [27]): 1.6; Ratio (Rattus norvegicus [28]): 1.1; Dose (Rattus norvegicus [29]): 0.5%; Dose (Rattus norvegicus [30]): 0.1%
COc1cc(CC(C)NCCCN(C)C)c(OC)cc1I (stereo not given),0.02,1.6,1.5,5.7,2,7.7,0.55,5.4,0.05,0.03,1.9,1.8,57,2,11,0.66,3.8,0.07,0.3,21,Ratio (Rattus norvegicus [21]): 29; Ratio (Rattus norvegicus [22]): 7.8; Ratio (Rattus norvegicus [23]): 77; Ratio (Rattus norvegicus [24]): 0.3; Ratio (Rattus norvegicus [25]): 17; Ratio (Rattus norvegicus [26]): 16; Ratio (Rattus norvegicus [27]): 6; Ratio (Rattus norvegicus [28]): 34; Dose (Rattus norvegicus [29]): 0.11%; Dose (Rattus norvegicus [30]): 0.04%
